One data set concerns MDA-MB-436. Description: Antiproliferative activity against human p53-null MDA-MB-436 cells assessed as inhibition of cell growth at 10 to 50 uM measured after 24 to 72 hrs by WST-1 assay. Conditions: dose 10-50 µM, time 24-72 hrs. In kind it is functional, cell-based. The essentials:
(§1)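 WST-1 proliferation assay. Compound diluted in DMSO so that 10 μl of stock in 1 ml of cells (40,000 cells/ml) gives the test concentration at 1% DMSO. Cells plated at 4,000/well in duplicate and incubated at 37 °C for 24 h or 72 h. Result given as % of the 1% DMSO control.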

Data set [1] deals with Cellular tumor antigen p53 (Homo sapiens), P04637 [R280K]. Description: Reactivation of transactivation function to p53 R280K mutant in human MDA-MB-231 cells assessed as ATM activation by measuring increase in phosphorylation of ATM at serine 1981 residue at 6 uM measured after 24 hrs by immunoblot analysis. Type of data set: cell-based. Conditions: filed as activator. The essentials: (§2)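 DMSO or 6 µM for 24 h. 250 µg of lysate run on 4-12% SDS-PAGE, blot probed with anti-pATM Ser1981 (1:500), then anti-mouse HRP secondary with ECL detection. GAPDH reprobe as control. Triplicate experiments.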
Background: A western blot detects proteins with antibodies after separation by electrophoresis.

The test system of data set [2] is MDA-MB-468. Description: Antiproliferative activity against human MDA-MB-468 cells transfected with non-specific siRNA assessed as inhibition of cell growth at 5 to 25 uM measured after 24 hrs by WST-1 assay. In kind it is functional, cell-based. The settings on record: dose 5-25 µM. In short, it runs like this: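 MDA-MB-468 cells plated at 50-60% confluence 24 h before transfection. p53 SMARTpool or non-specific siRNA (0.430 nmol) given with Lipofectamine 2000 in Opti-MEM for 5 h, repeated after 24 h. Drug or DMSO added 72 h after the first transfection. Proliferation read by WST-1, % of DMSO control.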

The test system of data set [3] is MDA-MB-231. Description: Antiproliferative activity against human MDA-MB-231cells expressing p53 R280K mutant assessed as inhibition of cell growth at 10 to 50 uM incubated for 24 hrs by WST-1 assay. Conditions: dose 10-50 µM. Type of data set: functional, cell-based. In short, it runs like this:
as §1

Data set [4] deals with MCF7. Description: Cell cycle arrest in human MCF7 cells expressing wild type p53 assessed as accumulation of cells at G2/M phase at 6 uM measured after 24 hrs by PI staining based flow cytometry (reference value: 21.3%). In kind it is functional. In general terms: Flow cytometry measures light scatter and fluorescence of single cells or particles in a stream.
For data set [5], the system named is Cellular tumor antigen p53 (Homo sapiens), P04637 [R280K]. Description: Reactivation of transactivation function to p53 R280K mutant in human MDA-MB-231 cells assessed as increase in NOXA mRNA expression at 6 uM incubated for 4 hrs by qRT-PCR analysis. Type of data set: cell-based. The settings on record: filed as activator. In short, it runs like this: (§3)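 Cells treated with DMSO or 6 µM test compound for 4 h. RNA extracted, cDNA synthesised, transcript measured by TaqMan qRT-PCR and normalised to GAPDH. Averages from triplicates of repeated experiments, with standard deviation.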
Background: In qPCR the cycle at which signal appears reflects the starting amount.

Data set [6] relates to MDA-MB-468. Description: Effect on p53 R273H mutant mRNA expression in human MDA-MB-468 cells at 6 uM measured after 4 hrs by qRT-PCR analysis. Type of data set: functional, cell-based. In short, it runs like this: as §3
Data set [7] relates to MDA-MB-468. Description: Cell cycle arrest in human MDA-MB-468 cells expressing p53 R273H mutant assessed as accumulation of cells at G1 phase at 6 uM measured after 24 hrs by PI staining based flow cytometry (reference value: 30.6%). Type of data set: functional.
A further data set concerns MCF-10A. Description: Cytotoxicity against human MCF10A cells expressing wild type p53 assessed as inhibition of cell growth at 10 to 50 uM incubated for 24 to 72 hrs by WST-1 assay. Type of data set: functional, cell-based. Conditions: dose 10-50 µM, time 24-72 hrs.
In data set [8] the test system is MDA-MB-468. Description: Induction of apoptosis in human MDA-MB-468 cells expressing p53 R273H mutant assessed as decrease in level of uncleaved PARP1 level at 6 to 12 uM measured after 24 hrs by western blotting analysis. Conditions: dose 6-12 µM. Type of data set: functional, cell-based. In short, it runs like this: (§4)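 Cells treated with DMSO or compound at 6 or 12 µM for 24 h, then lysed in Tris-Cl pH 8.0/NaCl/glycerol/NP-40/EDTA buffer with protease inhibitors. 100 µg lysate resolved on 4-12% SDS-PAGE and blotted to PVDF. Probed with anti-PARP or anti-caspase 3, then HRP secondary and ECL. GAPDH reprobe as control.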

Data set [9] concerns Cellular tumor antigen p53 (Homo sapiens), P04637 [R273H]. Description: Reactivation of transactivation function to p53 R273H mutant in human MDA-MB-468 cells assessed as increase in p21 mRNA expression at 6 uM incubated for 4 hrs by qRT-PCR analysis. Type of data set: cell-based. The settings on record: filed as activator. In short, it runs like this:
as §3

Data set [10] deals with MCF7. Description: Induction of apoptosis in human MCF-7 cells expressing wild type p53 assessed increase in number of Annexin-V stained cells at 6 to 12 uM incubated for 24 hrs by AnnexinV-FITC and PI staining based flow cytometry. Type of data set: functional, cell-based. The settings on record: dose 6-12 µM. In short, it runs like this: (§5)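 24 h treatment, DMSO control. Cells scraped, washed in PBS, then given fluorochrome-conjugated Annexin V for 15 min at RT in the dark, followed by PI (0.1 µg/ml) in binding buffer. Read by flow cytometry on LSRFortessa. Annexin V-positive cells expressed relative to the DMSO control.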

The test system of data set [11] is MCF7. Description: Upregulation of p53 expression in human MCF7 cells at 6 to 12 uM measured after 24 hrs by immunoblot analysis. Type of data set: functional, cell-based. Conditions: dose 6-12 µM. In short, it runs like this: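 Cells treated with DMSO or compound at 6 or 12 µM for 24 h and lysed. 50 µg MCF-7 lysate resolved by SDS-PAGE and probed with p53 DO-1 antibody. Reprobed with anti-GAPDH as loading control. Run in triplicate.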

Data set [12] deals with MDA-MB-231. Description: Cell cycle arrest in human MDA-MB-231 cells expressing p53 R280K mutant assessed as accumulation of cells at G1 phase at 6 uM measured after 24 hrs by PI staining based flow cytometry (reference value: 42.9%).
For data set [13], the system named is Cellular tumor antigen p53 (Homo sapiens), P04637 [R273H]. Description: Reactivation of transactivation function to p53 R273H mutant in human MDA-MB-468 cells assessed as ATM activation by measuring increase in phosphorylation of ATM at serine 1981 residue at 6 uM measured after 24 hrs by immunoblot analysis. Type of data set: cell-based. The settings on record: filed as activator. In short, it runs like this: as §2

Data set [14] has as its system MDA-MB-231. Description: Induction of apoptosis in human MDA-MB-231 cells expressing p53 R280K mutant assessed as increase in level of cleaved PARP1 level at 6 to 12 uM measured after 24 hrs by western blotting analysis. Conditions: dose 6-12 µM. In kind it is functional, cell-based. The essentials: as §4
A short description of data set [15]: Octanol-water partition coefficient, logP of the compound by HPLC-MS analysis. In kind it is physicochemical. Conditions: 18 h. In short, it runs like this: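 Compound (10 µL of 10 mM DMSO stock) added to 0.5 mL octanol plus 0.5 mL sodium phosphate buffer pH 7.4. Stirred 18 h, centrifuged 2 h at 3600 rpm. Concentration in each phase measured by LC-MS on a C18 column.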

Data set [16] deals with MDA-MB-231. Description: Induction of apoptosis in human MDA-MB-231 cells expressing p53 R280K mutant assessed increase in number of Annexin-V stained cells at 6 to 12 uM incubated for 24 hrs by AnnexinV-FITC and PI staining based flow cytometry. In kind it is functional, cell-based. Conditions: dose 6-12 µM. The essentials: as §5
For data set [17], the system named is MDA-MB-468. Description: Induction of apoptosis in human MDA-MB-468 cells expressing p53 R273H mutant assessed increase in number of Annexin-V stained cells at 6 to 12 uM incubated for 24 hrs by AnnexinV-FITC and PI staining based flow cytometry. Type of data set: functional, cell-based. Conditions: dose 6-12 µM. In short, it runs like this:
as §5

Activity calls are given as the source filed them. The rule behind the calls is not given here.

What is called logP is a log measure of how a compound divides between an organic and an aqueous phase. Low readings indicate a more hydrophilic compound, high ones a more lipophilic compound.

Take `S=C=NCCCC12CC3CC(CC(C3)C1)C2`: the outcome in the data set with MDA-MB-436, with MDA-MB-468 [6], with MCF-10A, with MCF7 [10] and in the data set on MCF7 [11] was inactive. Further, the outcome (in data set [1]; with MDA-MB-468 [2]; in [5]; in the data set with MDA-MB-468 [8]; in data set [9]; in [13]) was Active. Further, the outcome in the data set on MDA-MB-231 [14] was Active. The Activity entry in the data set on MDA-MB-231 [3] was “Dose-Dependent Effect”; in the data set on MCF7 [4], 24.3%; in the data set with MDA-MB-468 [7], 53.2%; with MDA-MB-231 [12], 48.2%.

Consider `[Se]=C=NCCC12CC3CC(CC(C3)C1)C2`, for which the outcome (in data set [5]; in the data set with MDA-MB-468 [8]; in [9]; in the data set with MDA-MB-231 [16]; in the data set on MCF7 [11]; in the data set with MDA-MB-468 [17]) was Active. Besides, the result in the data set on MDA-MB-231 [14] was Active. The outcome in the data set on MDA-MB-468 [6], with MCF-10A and in the data set with MCF7 [10] was inactive. The logP in data set [15] is recorded as 4.05.

The record behind these values is ChEMBL document CHEMBL5038582, “Adamantyl Isothiocyanates as Mutant p53 Rescuing Agents and Their Structure-Activity Relationships” (J Med Chem, 2021).
